The list is not random: actives were taken first. Their share in the collection is about 3.5%.
SIAE primary = human SIAE inhibitors, primary screen, biochemical, fluorescence polarization, FP-Rh probe, 1536-well HTS; hit rate 0.69% among 370,000; SIAE FP-Rh probe binding; AID 1053197, 2014; inhibition, % at 9.66 µM; Sialate O-acetylesterase (Homo sapiens), Q9HAT2;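 active = inhibition above a cutoff: mean of compounds within the control limits plus 3 SD of those, cut at about 17% in these data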;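 also: 0% = plate median of compound wells and 100% = probe without SIAE protein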
HTRA1 inh = HTRA1 serine protease inhibitors, primary screen, biochemical, fluorescence polarization, HTS; hit rate 0.5% among 340,000; AID 504803, 2011; inhibition, % at 5.96 µM; recombinant HTRA1, FP-rhodamine activity-based probe; in the data active = inhibition above about 36%;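 also: 0% = enzyme with DMSO and 100% = wells lacking enzyme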
PRMT1 inh = PRMT1 methyltransferase inhibitors, primary screen, biochemical, fluorescence polarization; Protein arginine N-methyltransferase 1 (Homo sapiens), Q99873; recombinant PRMT1, activity-based probe fluorescence polarization; inhibition, % at 2.79 µM; hit rate 1.3% among 370,000; AID 652257, 2013;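 active = inhibition above about 21% made by adding two undisclosed values, limit read from the data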
Target sequence (Q99873 whole entry, looked up): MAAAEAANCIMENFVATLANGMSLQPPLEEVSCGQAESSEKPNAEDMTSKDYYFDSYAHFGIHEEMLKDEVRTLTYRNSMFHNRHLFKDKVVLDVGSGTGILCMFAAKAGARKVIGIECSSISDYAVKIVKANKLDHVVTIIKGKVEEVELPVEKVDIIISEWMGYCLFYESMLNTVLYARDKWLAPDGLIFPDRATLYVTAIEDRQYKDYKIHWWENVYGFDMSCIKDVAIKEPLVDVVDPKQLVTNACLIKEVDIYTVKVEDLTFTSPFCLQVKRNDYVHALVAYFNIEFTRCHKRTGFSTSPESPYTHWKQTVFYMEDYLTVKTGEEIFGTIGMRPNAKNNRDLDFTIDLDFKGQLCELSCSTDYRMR
ABHD4 inh = ABHD4 inhibitors, primary screen, biochemical, fluorescence polarization, mouse | (Lyso)-N-acylphosphatidylethanolamine lipase (Mus musculus), Q8VD66 | purified mABHD4, FP-Rh probe fluorescence polarization | inhibition, % at 8.92 µM | hit rate 0.54% among 370,000 | AID 720543, 2013;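 active = inhibition exceeding the mean over every tested compound plus 3 SD, cut at about 30% in these data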;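 also: 0% = plate median of compound wells and 100% = S159A mutant with DMSO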
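Assay system: wild-type mouse ABHD4 protein; compound: single nominal dose of 8.92 µM, 0.89% DMSO final; schedule: 45 min + 60 min at 25 °C; measured by: FP readout, ex 525 nm / em 598 nm; evaluation: % inhibition of FP-Rh probe binding versus controls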
TCR CD3 inh = inhibitors of human TCR-CD3 interaction, primary screen, biochemical, fluorescence, TAMRA-labeled TCR probe | inhibition, % at 9.4 µM | AID 651800, 2012 | T-cell receptor (TCR) | hit rate 0.37% among 360,000; in the data active = inhibition above about 19%;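 also: recombinant mutant TCR 2C K166C tagged with TAMRA read by polarization; 0% = receptor in buffer alone and 100% = receptor with positive control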
rCAG RNA binder = binders of r(CAG) RNA repeats, primary screen, biochemical, fluorescence; r(CAG) RNA repeat, TO-PRO-1 dye displacement fluorescence; inhibition, % at 3 µM; hit rate 1.3% among 370,000;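 active = inhibition above the plate cutoff, the mean of all test compounds on that plate plus 3 SD, cut at about 35% in these data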;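 also: 0% = DMSO alone and 100% = 100 µM mitoxantrone as full dye displacement; higher means more dye released from RNA so lower well fluorescence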
rCAG binder conf = small molecules binding CAG repeat RNA – biochemical, fluorescence, confirmation; shares compounds with rCAG RNA binder; r(CAG) RNA repeat, TO-PRO-1 dye displacement fluorescence; inhibition, % at 3 µM; hit rate 70% among 4,300;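 active = inhibition above a per-plate cutoff, the mean inhibition of sample wells plus 3 SD, cut at about 35% in these data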;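 also: loss of TO-PRO-1 fluorescence as compound displaces dye from 1x1 AA loop RNA; 0% = DMSO only wells and 100% = 100 µM mitoxantrone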
DNA CAG counter = displacement of TO-PRO-1 from CAG DNA duplex, counter-screen for rCAG RNA repeat binder project, biochemical, fluorescence, TO-PRO-1 dye, d(CAG) DNA oligo; AID 652068, 2013; shares compounds with rCAG RNA binder; hit rate 94% among 4,300; d(CAG) DNA oligo TO-PRO-1 dye displacement; inhibition, % at 3 µM;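 active = inhibition above its plate's cutoff, the mean test-well inhibition plus 3 SD, cut at about 4.8% in these data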;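 also: 0% = DNA dye mix with DMSO and 100% = 100 µM mitoxantrone; hits displace the dye from DNA and so lower well fluorescence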
* = called active by the depositor; nt = no result given.

SMILES	SIAE primary	HTRA1 inh	PRMT1 inh	ABHD4 inh	TCR CD3 inh	rCAG RNA binder	rCAG binder conf	DNA CAG counter
CCCCCN(CCCCC)C(=O)C(CCC(=O)O)NC(=O)c1ccc(Cl)c(Cl)c1 (stereo unspecified)	3	-9	-1	-10	-3	54*	52*	12*
COC(=O)c1sccc1NC(=O)CSc1ccccc1NS(=O)(=O)c1ccc(Br)cc1	-11	-42	4	-39	-7	46*	50*	15*
O=C(Nc1ccc(-c2nc3ccccc3[nH]2)cc1)c1ccccc1NS(=O)(=O)c1ccc(F)cc1	-18	-116	-2	-114	14	92*	90*	70*
O=C(CN1C(=O)c2cccc3cccc1c23)Nc1ccc(S(=O)(=O)Nc2nccs2)cc1	-5	7	4	-8	-1	67*	47*	17*
S=c1[nH]nc(-c2cc(-c3ccccc3)n[nH]2)n1/N=C/C=C/c1ccco1	9	nt	12	15	16	41*	51*	24*
O=C(NCc1ccco1)c1sc(=S)n2c1[nH]c(=O)c1ccccc12	-30	7	4	25	4	62*	66*	22*
CCOC(=O)c1ccc(/C=C2/C=C(c3ccccc3)N(c3ccc(Cl)c(C(=O)O)c3)C2=O)cc1	-8	-53	2	-2	-2	61*	70*	32*
O=C(c1cccs1)N1CC[C@H]2[C@H](CCCN2Cc2cc(F)cc(F)c2)C1	3	nt	2	-6	nt	2	nt	nt
O=C(O)C(Cc1ccccc1)N1C(=O)c2c(Cl)c(Cl)c(Cl)c(Cl)c2C1=O (stereo unspecified)	3	-11	-1	-2	3	51*	53*	17*
Cc1ccc(-c2csc(NC(=O)C3CC=CCC3C(=O)O)c2C(=O)OC(C)C)cc1 (stereo unspecified)	3	-7	4	-3	4	51*	58*	19*
O=C(Nc1ccc(S(=O)(=O)Nc2nccs2)cc1)C1CC(=O)N(c2ccccc2)C1 (stereo unspecified)	nt	-5	nt	nt	nt	nt	nt	nt
S=c1[nH]nc(Cc2sc(-c3ccccc3)nc2-c2ccccc2)o1	-3	-23	18	-14	-1	61*	47*	17*
CCOC(=O)C1=C(c2ccccc2)N=c2s/c(=C\c3ccc(O)cc3)c(=O)n2C1c1cccs1 (stereo unspecified)	-48	-106	-2	-57	-39	37*	36*	20*
C[C@H]1[C@H](c2ccccc2)OC(O)([C@H](Cc2ccccc2)NC(=O)OC(C)(C)C)CN1C (stereo partly specified)	6	nt	4	2	nt	nt	nt	nt
COCCCN1C(=O)[C@H](CC(=O)NCCC(C)C)[C@]2(C(=O)OC)CCCCC=C12	5	nt	2	3	nt	0	nt	nt
CCC[C@H]1[C@@H](OC(=O)Oc2ccc([N+](=O)[O-])cc2)CC[C@@]23CCCN2C(=O)CCC[C@@H]13	-1	nt	-2	1	nt	nt	nt	nt
CC(c1cc(F)ccc1O)c1c[nH]c2ccccc12 (stereo unspecified)	2	nt	1	-21	nt	3	nt	nt
C[C@@H]1CC[C@@]23COC(=O)C2=CCC[C@@H]3[C@@]1(C)CC/C(=C/CO)CO	4	0	5	-1	-9	-2	nt	nt
Cc1ccc(NC(=O)Nc2nc(-c3ccc(C)s3)cs2)cc1	4	-12	3	-2	7	52*	17	21*
O=C(Nc1ccc(OC(F)(F)F)cc1)Nc1c(-c2ccccc2)nc2ncccn12	3	nt	0	-11	nt	9	nt	nt
Cc1ccccc1OCc1nc(-c2ccc(NC(=O)c3ccco3)cc2)no1	-17	-48	0	-32	-6	2	nt	nt
CCNC(=S)NNC(=O)c1cc(-c2cccc(OCC)c2)nc2ccccc12	7	-2	-2	4	-2	29	nt	nt
C[N+]1=C2N[C@@H](c3ccccc3)CC(=O)N2/C(=C\c2ccccc2)[C@@H]1Cc1ccccc1	5	nt	-6	6	nt	nt	nt	nt
CN1CCN(C2=C(NS(=O)(=O)c3cccs3)C(=O)c3ccccc3C2=O)CC1	-3	1	-4	3	1	-1	nt	nt
CCOc1ccccc1NC(=O)CCN1CCN(S(=O)(=O)c2ccc(Br)cc2)CC1	4	-6	-2	-2	4	36*	3	1
SMILES	SIAE primary	HTRA1 inh	PRMT1 inh	ABHD4 inh	TCR CD3 inh	rCAG RNA binder	rCAG binder conf	DNA CAG counter
CCCCCC(=O)NC1CCCCN(Cc2ccc(C)cc2)C1=O (stereo unspecified)	-6	nt	2	4	nt	-1	nt	nt
Cc1oc(-c2ccc3c(c2)OCCO3)cc1C(=O)NCC(=O)O	1	-1	1	3	3	3	nt	nt
CCN(CC)c1ccc(C=NNC(=O)c2cc(-c3ccc(C)c(C)c3)n[nH]2)c(O)c1	-7	nt	0	11	nt	19	nt	nt
Cc1cc(/C=N/NC(=O)C(O)(c2ccccc2)c2ccccc2)c(C)n1-c1ccc(C(=O)O)cc1	-4	-5	0	25	6	35*	28	12*
CC(C)(C)c1ccc(C(=O)Nc2cc(Cl)ccc2-c2nn[nH]n2)cc1	-124	nt	7	-154	nt	nt	nt	nt
O=C(O)Cn1c(=O)c2c3c(sc2n(Cc2ccc(Cl)cc2Cl)c1=O)CCCC3	5	-22	2	-12	0	44*	58*	19*
Cc1onc(-c2ccccc2)c1C(=O)NC(=S)Nc1sc2c(c1C#N)CCC(C)C2 (stereo unspecified)	2	1	11	-11	2	42*	35	15*
Cc1cc(/C=C2\SC(=S)NC2=O)c(C)n1C1CC1	-7	18	6	21	9	36*	23	7.1*
Cc1ccnc2c(N3C(=O)C4C5c6ccccc6C(c6ccccc65)C4C3=O)cccc12 (stereo unspecified)	0	-17	-3	2	4	47*	3	4.4*
CCOC(=O)Cc1csc(NC(=O)CSc2nc(-c3ccccc3)c(C#N)c(=O)[nH]2)n1	-4	-5	4	-9	3	64*	57*	20*
